{"source": "ChEMBL document CHEMBL1123417", "about": "“New structure-activity relationships of the quinolone antibacterials using the target enzyme. The development and application of a DNA gyrase assay” (J Med Chem, 1986)", "key": {"[1]": {"tested_on": "Escherichia coli", "test": "Antibacterial activity against Escherichia coli (vogel)"}, "[2]": {"tested_on": "Klebsiella pneumoniae", "test": "Antibacterial activity against Klebsiella pneumonia (MGH-2)"}, "[3]": {"tested_on": "Pseudomonas aeruginosa", "test": "Antibacterial activity against Pseudomonas aeruginosa (UI-18)"}, "[4]": {"molecular_target": "DNA gyrase (Escherichia coli) (UniProt P0AES6+P0AES4)"}, "[5]": {"tested_on": "Staphylococcus aureus", "test": "Antibacterial activity against Staphylococcus aureus (H228)"}, "[6]": {"molecular_target": "DNA gyrase (Escherichia coli, UniProt P0AES4+P0AES6)", "test": "Inhibitory concentration in supercoiling inhibition Escherichia coli DNA gyrase assay", "assay_type": "protein-complex assay", "conditions": "read-out: I50 (converted)", "outline": "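Gyrase A and B subunits purified from E. coli H560, each titrated to fully supercoil relaxed Col E1 plasmid (~0.3 μg/mL). Drug in 0.1 N KOH, 40 min at 30 °C, then ATP for 10 min. SDS/proteinase K quench, 1% agarose gel, ethidium stain. Serial dilutions start at 200 μg/mL. I50 is the mean of the initial-inhibition and 100%-inhibition concentrations.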"}, "[7]": {"tested_on": "Streptococcus pneumoniae", "test": "Antibacterial activity against Streptococcus pneumoniae (SV-1)"}, "[8]": {"tested_on": "Escherichia coli", "test": "Antibacterial activity against Escherichia coli (H560)"}}, "data": [{"smiles": "COn1cc(C(=O)O)c(=O)c2cc3c(cc21)OCO3", "note": "[MILOXACIN]", "values": [{"measurement": "MIC", "setting": "[1]", "result": 0.4, "unit": "µg/mL"}, {"measurement": "MIC", "setting": "[2]", "result": 0.2, "unit": "µg/mL"}, {"measurement": "MIC", "setting": "[3]", "result": 12.5, "unit": "µg/mL"}, {"measurement": "gyrase cleavage conc", "setting": "[4]", "result": 10, "unit": "µg/mL"}, {"measurement": "MIC", "setting": "[5]", "result": 6.3, "unit": "µg/mL"}, {"measurement": "IC50", "setting": "[6]", "result": 190, "unit": "µM"}, {"measurement": "MIC", "setting": "[7]", "result": 100, "unit": "µg/mL"}, {"measurement": "MIC", "setting": "[8]", "result": 0.4, "unit": "µg/mL"}]}, {"smiles": "CNn1cc(C(=O)O)c(=O)c2cc(F)c(N3CCN(C)CC3)cc21", "note": "[AMIFLOXACIN]", "values": [{"measurement": "MIC", "setting": "[1]", "result": 0.1, "unit": "µg/mL"}, {"measurement": "MIC", "setting": "[2]", "result": 0.2, "unit": "µg/mL"}, {"measurement": "MIC", "setting": "[3]", "result": 0.8, "unit": "µg/mL"}, {"measurement": "MIC", "setting": "[5]", "result": 1.6, "unit": "µg/mL"}, {"measurement": "IC50", "setting": "[6]", "result": 18.8, "unit": "µM"}, {"measurement": "MIC", "setting": "[7]", "result": 12.5, "unit": "µg/mL"}]}, {"smiles": "CCn1cc(C(=O)O)c(=O)c2cc(F)c(N3CCNCC3)c(F)c21", "values": [{"measurement": "MIC", "setting": "[1]", "result": 0.2, "unit": "µg/mL"}, {"measurement": "MIC", "setting": "[2]", "result": 0.1, "unit": "µg/mL"}, {"measurement": "MIC", "setting": "[3]", "result": 1.6, "unit": "µg/mL"}, {"measurement": "gyrase cleavage conc", "setting": "[4]", "result": 1, "unit": "µg/mL"}, {"measurement": "MIC", "setting": "[5]", "result": 3.1, "unit": "µg/mL"}, {"measurement": "IC50", "setting": "[6]", "result": 18.7, "unit": "µM"}, {"measurement": "MIC", "setting": "[7]", "result": 3.1, "unit": "µg/mL"}, {"measurement": "MIC", "setting": "[8]", "result": 0.1, "unit": "µg/mL"}]}, {"smiles": "CCn1cc(C(=O)O)c(=O)c2cc(F)c(N3CCSC3)nc21", "values": [{"measurement": "MIC", "setting": "[1]", "result": 0.1, "unit": "µg/mL"}, {"measurement": "MIC", "setting": "[2]", "result": 0.4, "unit": "µg/mL"}, {"measurement": "MIC", "setting": "[3]", "result": 1.6, "unit": "µg/mL"}, {"measurement": "gyrase cleavage conc", "setting": "[4]", "result": 5, "unit": "µg/mL"}, {"measurement": "MIC", "setting": "[5]", "result": 0.05, "unit": "µg/mL"}, {"measurement": "IC50", "setting": "[6]", "result": 201, "unit": "µM"}, {"measurement": "MIC", "setting": "[7]", "result": 1.6, "unit": "µg/mL"}, {"measurement": "MIC", "setting": "[8]", "result": 0.4, "unit": "µg/mL"}]}, {"smiles": "CCn1nc(C(=O)O)c(=O)c2cc3c(cc21)OCO3", "note": "[CINOXACIN]", "values": [{"measurement": "gyrase cleavage conc", "setting": "[4]", "result": 43, "unit": "µg/mL"}, {"measurement": "IC50", "setting": "[6]", "result": "> 381", "unit": "µM"}]}, {"smiles": "CCn1cc(C(=O)O)c(=O)c2cc(F)c(N3CCCC3)cc21", "values": [{"measurement": "MIC", "setting": "[1]", "result": 1.6, "unit": "µg/mL"}, {"measurement": "MIC", "setting": "[2]", "result": "> 100", "unit": "µg/mL"}, {"measurement": "MIC", "setting": "[3]", "result": "> 100", "unit": "µg/mL"}, {"measurement": "gyrase cleavage conc", "setting": "[4]", "result": 5, "unit": "µg/mL"}, {"measurement": "MIC", "setting": "[5]", "result": 0.8, "unit": "µg/mL"}, {"measurement": "IC50", "setting": "[6]", "result": 85.4, "unit": "µM"}, {"measurement": "MIC", "setting": "[7]", "result": 12.5, "unit": "µg/mL"}, {"measurement": "MIC", "setting": "[8]", "result": 1.6, "unit": "µg/mL"}]}, {"smiles": "CCn1cc(C(=O)O)c(=O)c2cnc(N3CCNCC3)nc21", "note": "[PIPEMIDIC ACID]", "values": [{"measurement": "gyrase cleavage conc", "setting": "[4]", "result": 50, "unit": "µg/mL"}, {"measurement": "IC50", "setting": "[6]", "result": "> 330", "unit": "µM"}]}, {"smiles": "CCn1cc(C(=O)O)c(=O)c2cc(F)c(N3CCCC3)nc21", "values": [{"measurement": "MIC", "setting": "[1]", "result": 3.1, "unit": "µg/mL"}, {"measurement": "MIC", "setting": "[2]", "result": 3.1, "unit": "µg/mL"}, {"measurement": "MIC", "setting": "[3]", "result": 6.3, "unit": "µg/mL"}, {"measurement": "gyrase cleavage conc", "setting": "[4]", "result": 2.5, "unit": "µg/mL"}, {"measurement": "MIC", "setting": "[5]", "result": 0.2, "unit": "µg/mL"}, {"measurement": "IC50", "setting": "[6]", "result": 16.4, "unit": "µM"}, {"measurement": "MIC", "setting": "[7]", "result": 3.1, "unit": "µg/mL"}, {"measurement": "MIC", "setting": "[8]", "result": 0.4, "unit": "µg/mL"}]}, {"smiles": "CCn1cc(C(=O)O)c(=O)c2cc3c(cc21)OCO3", "note": "[OXOLINIC ACID]", "values": [{"measurement": "gyrase cleavage conc", "setting": "[4]", "result": 10, "unit": "µg/mL"}, {"measurement": "IC50", "setting": "[6]", "result": 95.7, "unit": "µM"}]}, {"smiles": "CN1CCN(c2c(F)cc3c(=O)c(C(=O)O)cn(CCF)c3c2F)CC1", "note": "[FLEROXACIN]", "values": [{"measurement": "gyrase cleavage conc", "setting": "[4]", "result": 2.5, "unit": "µg/mL"}, {"measurement": "IC50", "setting": "[6]", "result": 10.3, "unit": "µM"}]}, {"smiles": "CCn1cc(C(=O)O)c(=O)c2cnc(N3CCCC3)nc21", "note": "[PIROMIDIC ACID]", "values": [{"measurement": "gyrase cleavage conc", "setting": "[4]", "result": 38, "unit": "µg/mL"}, {"measurement": "IC50", "setting": "[6]", "result": "> 347", "unit": "µM"}]}, {"smiles": "CCn1cc(C(=O)O)c(=O)c2ccc(-c3ccncc3)cc21", "note": "[ROSOXACIN]", "values": [{"measurement": "MIC", "setting": "[1]", "result": 0.2, "unit": "µg/mL"}, {"measurement": "MIC", "setting": "[2]", "result": 0.4, "unit": "µg/mL"}, {"measurement": "MIC", "setting": "[3]", "result": 6.3, "unit": "µg/mL"}, {"measurement": "gyrase cleavage conc", "setting": "[4]", "result": 2.5, "unit": "µg/mL"}, {"measurement": "MIC", "setting": "[5]", "result": 0.4, "unit": "µg/mL"}, {"measurement": "IC50", "setting": "[6]", "result": "> 34", "unit": "µM"}, {"measurement": "MIC", "setting": "[7]", "result": 12.5, "unit": "µg/mL"}, {"measurement": "MIC", "setting": "[8]", "result": 0.2, "unit": "µg/mL"}]}, {"smiles": "CCn1cc(C(=O)O)c(=O)c2cc(F)c(N3CCNCC3)nc21", "note": "[ENOXACIN]", "values": [{"measurement": "gyrase cleavage conc", "setting": "[4]", "result": 5, "unit": "µg/mL"}, {"measurement": "IC50", "setting": "[6]", "result": 87.4, "unit": "µM"}]}, {"smiles": "CCn1cc(C(=O)O)c(=O)c2cc(F)c(-n3cccc3)cc21", "note": "[IRLOXACIN]", "values": [{"measurement": "MIC", "setting": "[1]", "result": 1.6, "unit": "µg/mL"}, {"measurement": "MIC", "setting": "[2]", "result": 1.6, "unit": "µg/mL"}, {"measurement": "MIC", "setting": "[3]", "result": 12.5, "unit": "µg/mL"}, {"measurement": "gyrase cleavage conc", "setting": "[4]", "result": 2.5, "unit": "µg/mL"}, {"measurement": "MIC", "setting": "[5]", "result": 0.4, "unit": "µg/mL"}, {"measurement": "IC50", "setting": "[6]", "result": 93.2, "unit": "µM"}, {"measurement": "MIC", "setting": "[7]", "result": 12.5, "unit": "µg/mL"}, {"measurement": "MIC", "setting": "[8]", "result": 1.6, "unit": "µg/mL"}]}]}
